Experimental data as given in ChEMBL document CHEMBL4261636, “Design of Y2 Receptor Selective and Proteolytically Stable PYY3-36 Analogues” (J Med Chem, 2018).

Tests used:
[1] = target: T1, Neuropeptide Y receptor type 1 (Homo sapiens, UniProt P25929); test: Displacement of [125I]-PYY(1 to 36 residues) from human Y1R expressed in BHK-21 cell membranes after 2 hrs by scintillation proximity assay
T1 sequence (P25929 whole entry): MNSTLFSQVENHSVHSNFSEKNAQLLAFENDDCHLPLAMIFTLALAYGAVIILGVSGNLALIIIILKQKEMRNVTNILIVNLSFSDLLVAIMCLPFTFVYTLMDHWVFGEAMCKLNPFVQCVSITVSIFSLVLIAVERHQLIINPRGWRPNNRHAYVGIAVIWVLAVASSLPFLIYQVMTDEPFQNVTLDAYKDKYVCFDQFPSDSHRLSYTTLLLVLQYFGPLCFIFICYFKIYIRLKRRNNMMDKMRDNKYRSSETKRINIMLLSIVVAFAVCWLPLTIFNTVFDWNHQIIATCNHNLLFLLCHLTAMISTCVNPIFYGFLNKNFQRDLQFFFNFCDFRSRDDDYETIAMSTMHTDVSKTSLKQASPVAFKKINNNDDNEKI

[2] = target: Neuropeptide Y receptor type 4 (Mus musculus, UniProt Q61041); test: Displacement of [125I]-PP from mouse Y4R expressed in HEK293 cell membranes after 2 hrs by scintillation proximity assay
[3] = Displacement of [125I]-PYY(1 to 36 residues) from mouse Y2R expressed in HEK293 cell membranes after 2 hrs by scintillation proximity assay
[4] = target: T2, Neuropeptide Y receptor type 2 (Homo sapiens, UniProt P49146); test: Activation of human Y2R expressed in HEK293 cells assessed as inhibition of isoproterenol-induced increase in intracellular cAMP levels by calcium 5 dye-based FLIPR assay; type: functional, cell-based
T2 sequence (P49146 whole entry): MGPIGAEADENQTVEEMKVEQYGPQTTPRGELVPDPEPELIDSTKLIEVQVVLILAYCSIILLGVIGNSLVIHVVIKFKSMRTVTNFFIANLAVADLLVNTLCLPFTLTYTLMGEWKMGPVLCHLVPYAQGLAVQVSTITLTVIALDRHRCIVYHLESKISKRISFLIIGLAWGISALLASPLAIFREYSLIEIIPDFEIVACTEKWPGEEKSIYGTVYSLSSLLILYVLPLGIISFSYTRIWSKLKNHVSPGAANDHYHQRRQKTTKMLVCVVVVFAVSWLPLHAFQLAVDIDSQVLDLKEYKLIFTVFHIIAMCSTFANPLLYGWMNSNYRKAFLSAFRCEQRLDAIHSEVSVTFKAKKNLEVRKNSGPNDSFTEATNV

[5] = target: T3, Neuropeptide Y receptor type 5 (Mus musculus, UniProt O70342); test: Displacement of [125I]-PYY(1 to 36 residues) from mouse Y5R expressed in HEK293 cell membranes after 2 hrs by scintillation proximity assay
T3 sequence (O70342 whole entry): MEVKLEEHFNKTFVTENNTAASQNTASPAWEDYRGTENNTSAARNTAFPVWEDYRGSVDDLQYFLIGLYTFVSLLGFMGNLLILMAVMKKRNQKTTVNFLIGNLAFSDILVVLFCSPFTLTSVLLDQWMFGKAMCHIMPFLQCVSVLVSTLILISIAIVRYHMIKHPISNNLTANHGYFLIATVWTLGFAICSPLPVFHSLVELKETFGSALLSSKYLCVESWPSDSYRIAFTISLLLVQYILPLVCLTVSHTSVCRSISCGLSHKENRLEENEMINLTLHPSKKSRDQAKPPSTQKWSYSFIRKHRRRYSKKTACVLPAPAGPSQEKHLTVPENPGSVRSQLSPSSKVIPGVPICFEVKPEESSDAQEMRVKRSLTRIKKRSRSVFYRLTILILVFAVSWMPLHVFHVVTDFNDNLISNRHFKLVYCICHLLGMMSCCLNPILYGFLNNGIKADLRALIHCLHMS

[6] = target: T1, Neuropeptide Y receptor type 1; test: Activation of human Y1R expressed in HEK293 cells assessed as inhibition of isoproterenol-induced increase in intracellular cAMP levels by calcium 5 dye-based FLIPR assay; type: functional, cell-based
[7] = target: T2, Neuropeptide Y receptor type 2; test: Displacement of [125I]-PYY(1 to 36 residues) from human Y2R expressed in CHO cell membranes after 2 hrs by scintillation proximity assay
[8] = Displacement of [125I]-PYY(1 to 36 residues) from mouse Y1R expressed in HEK293 cell membranes after 2 hrs by scintillation proximity assay
Dipeptidyl peptidase 4 = Dipeptidyl peptidase 4 (Sus scrofa, UniProt P22411); test: Drug metabolism in minipig plasma assessed as DDP-4-meditaed GLP1(9 to 37 residues) formation by measuring half life at 1 uM by LC-MS analysis; type: ADME; conditions: pig
How it was run: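 Heparinized mini-pig plasma diluted 4:1 with 0.1 M PBS pH 7.4, pre-warmed 30 min at 37°C with peptide, then combined (1 uM final) and kept at 37°C. Aliquots taken at 5–300 min were quenched in 3 volumes methanol with internal standard, centrifuged and water-diluted. Analysed by ESI+ QTOF LC-MS against 20–2000 nM plasma calibrators, with %-remaining normalised to the 15 min sample; n = 3.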

Dipeptidyl peptidase 4, sequence (P22411 whole entry, the tested form may be a part): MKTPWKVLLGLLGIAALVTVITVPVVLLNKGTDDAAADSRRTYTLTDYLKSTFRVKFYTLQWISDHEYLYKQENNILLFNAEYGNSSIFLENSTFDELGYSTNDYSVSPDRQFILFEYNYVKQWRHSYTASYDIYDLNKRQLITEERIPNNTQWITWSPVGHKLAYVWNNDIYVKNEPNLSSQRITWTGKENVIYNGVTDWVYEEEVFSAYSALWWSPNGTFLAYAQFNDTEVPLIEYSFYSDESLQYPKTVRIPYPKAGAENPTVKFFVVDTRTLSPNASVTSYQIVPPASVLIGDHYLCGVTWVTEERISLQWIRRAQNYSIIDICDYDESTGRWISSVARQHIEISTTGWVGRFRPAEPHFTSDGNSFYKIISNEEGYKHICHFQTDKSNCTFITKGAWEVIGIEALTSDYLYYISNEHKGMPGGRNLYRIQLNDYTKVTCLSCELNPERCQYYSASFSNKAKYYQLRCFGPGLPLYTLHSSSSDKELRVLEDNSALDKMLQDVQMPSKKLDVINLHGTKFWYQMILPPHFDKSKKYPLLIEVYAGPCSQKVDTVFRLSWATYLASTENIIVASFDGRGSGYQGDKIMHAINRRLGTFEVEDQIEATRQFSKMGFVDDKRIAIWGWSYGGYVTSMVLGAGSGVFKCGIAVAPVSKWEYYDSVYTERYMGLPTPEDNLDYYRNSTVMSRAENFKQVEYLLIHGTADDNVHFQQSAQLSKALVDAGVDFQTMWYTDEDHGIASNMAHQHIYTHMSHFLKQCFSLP
Neuropeptide Y receptor type 4, sequence (Q61041 whole entry, the tested form may be a part): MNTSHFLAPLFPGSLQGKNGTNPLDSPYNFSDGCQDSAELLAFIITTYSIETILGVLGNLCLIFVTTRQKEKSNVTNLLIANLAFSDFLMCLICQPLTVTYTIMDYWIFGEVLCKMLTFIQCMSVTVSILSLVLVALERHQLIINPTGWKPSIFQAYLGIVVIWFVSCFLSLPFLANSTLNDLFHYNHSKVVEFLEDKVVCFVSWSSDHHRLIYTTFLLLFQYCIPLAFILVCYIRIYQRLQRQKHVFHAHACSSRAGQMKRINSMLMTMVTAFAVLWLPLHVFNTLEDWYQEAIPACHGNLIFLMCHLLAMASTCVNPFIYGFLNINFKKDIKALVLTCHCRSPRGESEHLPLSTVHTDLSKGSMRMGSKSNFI

Row | SMILES | Ki [1] | EC50 [2] | IC50 [3] | pIC50 [3] | EC50 ([4]; read-out: EC50) | EC50 ([4]; read-out: pEC50 (converted)) | EC50 [5] | EC50 ([6]; read-out: EC50) | EC50 ([6]; read-out: pEC50 (converted)) | Ki [7] | IC50 [8] | pIC50 [8] | t1/2 (Dipeptidyl peptidase 4)
1 | CC[C@H](C)[C@H](NC(=O)[C@H](Cc1ccc(O)cc1)NC(=O)[C@H](CCCNC(=N)N)NC(=O)[C@H](CCCNC(=N)N)NC(=O)[C@H](CC(C)C)NC(=O)[C@H](CC(=O)O)NC(=O)[C@H](C)NC(=O)[C@H](C)NC(=O)[C@H](Cc1ccc(O)cc1)NC(=O)[C@H](CCC(N)=O)NC(=O)[C@H](C)NC(=O)[C@H](CCSC)NC(=O)[C@H](CCC(N)=O)NC(=O)[C@H](CCC(=O)O)NC(=O)[C@@H]1CCCN1C(=O)[C@@H](NC(=O)[C@H](C)NC(=O)[C@H](CC(N)=O)NC(=O)[C@H](CC(=O)O)NC(=O)CNC(=O)[C@@H]1CCCN1C(=O)[C@H](Cc1ccc(O)cc1)NC(=O)[C@@H](NC(=O)[C@@H]1CCCN1C(=O)[C@H](CCC(=O)O)NC(=O)[C@H](CC(C)C)NC(=O)[C@@H]1CCCN1C(=O)[C@H](C)N)C(C)C)[C@@H](C)O)C(=O)N[C@@H](CC(N)=O)C(=O)N[C@@H](CCSC)C(=O)N[C@@H](CC(C)C)C(=O)N[C@H](C(=O)N[C@@H](CCCNC(=N)N)C(=O)N1CCC[C@H]1C(=O)N[C@@H](CCCNC(=N)N)C(=O)N[C@@H](Cc1ccc(O)cc1)C(=O)O)[C@@H](C)O | 50 nM | 0.1 nM | > 1000 nM | < 6 | > 30 nM | > 31.6 nM | 2.5 nM | > 30 nM | > 31.6 nM | 5000 nM | 10 nM | 8 | 
2 | CC[C@H](C)[C@H](NC(=O)[C@H](Cc1ccccc1)NC(=O)[C@H](CCC(=O)O)NC(=O)[C@H](CCCCN)NC(=O)[C@H](C)NC(=O)[C@H](C)NC(=O)[C@H](CCC(N)=O)NC(=O)CNC(=O)[C@H](CCC(=O)O)NC(=O)[C@H](CC(C)C)NC(=O)[C@H](Cc1ccc(O)cc1)NC(=O)[C@H](CO)NC(=O)[C@H](CO)NC(=O)[C@@H](NC(=O)[C@H](CC(=O)O)NC(=O)[C@H](CO)NC(=O)[C@@H](NC(=O)[C@H](Cc1ccccc1)NC(=O)[C@@H](NC(=O)CNC(=O)[C@H](CCC(=O)O)NC(=O)[C@H](C)NC(=O)[C@@H](N)Cc1c[nH]cn1)[C@@H](C)O)[C@@H](C)O)C(C)C)C(=O)N[C@@H](C)C(=O)N[C@@H](Cc1c[nH]c2ccccc12)C(=O)N[C@@H](CC(C)C)C(=O)N[C@H](C(=O)N[C@@H](CCCCN)C(=O)NCC(=O)N[C@@H](CCCN=C(N)N)C(=O)NCC(=O)O)C(C)C |  |  |  |  |  |  |  |  |  |  |  |  | 46 min
